Tests used:
Candida albicans = assay: Antifungal activity agaisnt Candida albicans ATCC 10231 by agar diffusion method
Escherichia coli = assay: Antibacterial activity agaisnt Escherichia coli MTCC 8739 by agar diffusion method; assay type: functional
In short: (§1)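 Mueller Hinton agar (pH 7.4) was seeded with 24-h cultures adjusted to 0.5 McFarland. Compounds were prepared as 10 mg/ml stocks in DMF and added to 6 mm wells. DMF served as the negative control. Plates were incubated at 35 °C for 24 h, and the diameter of the growth inhibition zone was read in mm with a caliper.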

Rattus norvegicus [1] = assay: Antiulcerogenic activity against acetic acid-induced ulcerative colitis in albino rat assessed as ulcer index at 12.5 mmol/kg, po; assay type: functional
In short: (§2)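 Male albino rats (190–200 g, n = 5 per group) received drug in DMSO by orogastric cannula daily for 5 days, with the last dose 2 h before colitis. After a 36 h fast and under ether, 4% acetic acid (5 ml/kg) was instilled 8 cm intrarectally. At 24 h, the distal 8 cm colon was scored for wet weight/length, ulcer area (1 mm² grid count), and ulcer index (lesion score 0–4 plus area).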

Rattus norvegicus [2] = assay: Antiulcerogenic activity against acetic acid-induced ulcerative colitis in albino rat assessed as ratio of wet weight and length at 12.5 mmol/kg, po; assay type: functional
In short: as §2

Bacillus subtilis = assay: Antibacterial activity agaisnt Bacillus subtilis MTCC 1456 by agar diffusion method; assay type: functional
In short: as §1

Rattus norvegicus [3] = assay: Antiulcerogenic activity against acetic acid-induced ulcerative colitis in albino rat assessed as ulcer area at 12.5 mmol/kg, po; assay type: functional
In short: as §2

Staphylococcus aureus = assay: Antibacterial activity agaisnt Staphylococcus aureus MTCC 3160 by agar diffusion method; assay type: functional
In short: as §1

[4] = Toxicity in po dosed albino rat; assay type: organism-based; details: in vivo

Structure (SMILES) | diameter of the inhibition zone (DIZ) (Candida albicans) | diameter of the inhibition zone (DIZ) (Escherichia coli) | Activity (Rattus norvegicus [1]) | Ratio (Rattus norvegicus [2]) | diameter of the inhibition zone (DIZ) (Bacillus subtilis) | ulcer area (Rattus norvegicus [3]) | diameter of the inhibition zone (DIZ) (Staphylococcus aureus) | LD50 [4]
COc1c(C(=O)O)c(O)cc2occc12 | 8 mm |  |  |  |  |  |  | 
COc1c(C(=O)O)c(O)c(N)c2occc12 | 8 mm | 10 mm | 5.5 no unit | 90 | 8 mm | 3.3 cm2 | 8 mm | 396 mg/kg
COc1c(C(=O)O)c(O)c(S(=O)(=O)Cl)c2occc12 | 20 mm | 8 mm | 8.1 no unit | 112 | 8 mm | 4.7 cm2 | 8 mm | 390 mg/kg
COc1c(C(=O)O)c(O)c(S(N)(=O)=O)c2occc12 | 14 mm | 8 mm | 7.4 no unit | 103.4 | 8 mm | 4.4 cm2 | 8 mm | 400 mg/kg
COc1c(C(=O)O)c(O)c(/N=N/c2ccccc2)c2occc12 | 18 mm | 10 mm | 4.8 no unit | 84.5 | 10 mm | 2.6 cm2 | 8 mm | 410 mg/kg
COc1c(C(=O)O)c(O)c(/N=N/c2ccc(S(=O)(=O)Nc3ccccn3)cc2)c2occc12 | 22 mm | 12 mm | 6.7 no unit | 95.2 | 12 mm | 3.9 cm2 | 10 mm | 410 mg/kg
COc1c(C(=O)O)c(O)c(NS(=O)(=O)c2ccccc2)c2occc12 | 10 mm |  | 7.4 no unit | 99.1 | 10 mm | 4.4 cm2 |  | 400 mg/kg
COc1c(C(=O)O)c(O)c(NS(=O)(=O)c2ccc(C)cc2)c2occc12 | 15 mm |  | 7.6 no unit | 98.6 | 10 mm | 4.3 cm2 |  | 400 mg/kg
COc1c(C(=O)O)c(O)c(NS(=O)(=O)c2ccc(Cl)cc2)c2occc12 | 8 mm |  | 4.6 no unit | 86.4 | 12 mm | 2.6 cm2 |  | 390 mg/kg
COc1c(C(=O)O)c(O)c(S(=O)(=O)Nc2ccccc2)c2occc12 | 15 mm |  | 8.5 no unit | 119.9 | 12 mm | 5.1 cm2 |  | 396 mg/kg
COc1c(C(=O)O)c(O)c(S(=O)(=O)Nc2ccc(C)cc2)c2occc12 | 10 mm | 12 mm | 8.1 no unit | 111 |  | 4.7 cm2 | 8 mm | 396 mg/kg
COc1c(C(=O)O)c(O)c(S(=O)(=O)Nc2ccc(Cl)cc2)c2occc12 | 12 mm | 12 mm | 8.2 no unit | 112 |  | 4.8 cm2 |  | 410 mg/kg
COc1c(C(=O)O)c(O)c(S(=O)(=O)Nc2ccc(Cl)cc2Cl)c2occc12 | 8 mm |  | 8.2 no unit | 110 |  | 4.8 cm2 |  | 410 mg/kg
COc1ccc(NS(=O)(=O)c2c(O)c(C(=O)O)c(OC)c3ccoc23)cc1 | 8 mm |  | 8.7 no unit | 120.1 | 10 mm | 5.1 cm2 |  | 396 mg/kg
C[C@@H]1[C@H](O)[C@@H](C)/C=C/C=C/C=C/C=C/C=C/C=C/C=C/[C@H](O[C@@H]2O[C@H](C)[C@@H](O)[C@H](N)[C@@H]2O)C[C@@H]2O[C@](O)(C[C@@H](O)C[C@@H](O)[C@H](O)CC[C@@H](O)C[C@@H](O)CC(=O)O[C@H]1C)C[C@H](O)[C@H]2C(=O)O [AMPHOTERICIN B] | 20 mm |  |  |  |  |  |  | 
O=C(O)c1cc(/N=N/c2ccc(S(=O)(=O)Nc3ccccn3)cc2)ccc1O [SULFASALAZINE] | 7 mm | 8 mm | 3.7 no unit | 79 | 25 mm | 2.1 cm2 | 30 mm | 
